For experiment [1], the target named is T1, Protein-glutamine gamma-glutamyltransferase (Homo sapiens, UniProt P21980).
T1 sequence (P21980 whole entry): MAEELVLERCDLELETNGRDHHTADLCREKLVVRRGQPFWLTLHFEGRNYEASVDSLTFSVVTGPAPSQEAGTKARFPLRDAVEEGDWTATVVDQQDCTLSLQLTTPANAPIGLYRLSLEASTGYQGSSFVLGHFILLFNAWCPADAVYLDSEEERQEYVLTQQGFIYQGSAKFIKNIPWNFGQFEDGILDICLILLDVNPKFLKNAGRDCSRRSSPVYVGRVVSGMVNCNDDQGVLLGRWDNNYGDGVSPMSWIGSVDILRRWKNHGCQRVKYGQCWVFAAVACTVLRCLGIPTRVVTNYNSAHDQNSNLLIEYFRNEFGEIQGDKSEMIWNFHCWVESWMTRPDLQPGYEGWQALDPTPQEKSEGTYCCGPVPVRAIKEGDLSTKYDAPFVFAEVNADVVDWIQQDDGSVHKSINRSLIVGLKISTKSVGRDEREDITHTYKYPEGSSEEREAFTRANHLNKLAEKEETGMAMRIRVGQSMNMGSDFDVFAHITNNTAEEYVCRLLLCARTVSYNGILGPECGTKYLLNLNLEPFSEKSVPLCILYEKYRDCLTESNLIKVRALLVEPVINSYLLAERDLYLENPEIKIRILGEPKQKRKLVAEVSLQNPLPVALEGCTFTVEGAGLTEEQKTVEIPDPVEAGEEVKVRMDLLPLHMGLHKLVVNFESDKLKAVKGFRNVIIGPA
The experiment is described as follows: Inhibition of human transglutaminase 2 using ZGBC as a substrate after 30 to 60 mins by fluorometric assay. In short, it runs like this:
(§1)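 Direct fluorometric assay following TG2-catalysed release of 7-hydroxycoumarin from an ester substrate, with human TG2 at 15 nM. […] Ki and α were derived from a mixed inhibition model, with α as the Ki'/Ki ratio.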

For experiment [2], the target named is T1, Protein-glutamine gamma-glutamyltransferase. The experiment is described as follows: Inhibition of human transglutaminase 2 using Cbz-Gln-Gly as a substrate by GDH-coupled assay. In short, it runs like this: (§2)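 Glutamate dehydrogenase-coupled deamidation assay with human TG2 at 0.5 µM and Cbz-Gln-Gly as acyl donor substrate. […] Ki values were derived from kinetic analysis in a mixed inhibition model, with α taken as the Ki'/Ki ratio. Errors were typically under 10%.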

The target of experiment [3] is T2, Protein-glutamine gamma-glutamyltransferase (Homo sapiens) (UniProt P21980).
T2 sequence (whole entry): T1 sequence (P21980 whole entry)
Put plainly: Partial inhibition of human transglutaminase 2 using Cbz-Gln-Gly as a substrate by GDH-coupled assay. The note with it: concentration not given here. In short, it runs like this: as §2

For experiment [4], the target named is T2, Protein-glutamine gamma-glutamyltransferase (Homo sapiens). As to conditions: 2 to 8 uM.
The target is the same in experiment [5]. The experiment is described as follows: Partial inhibition of human transglutaminase 2 using ZGBC as a substrate after 30 to 60 mins by fluorometric assay. Further details: concentration or dose not given beside the values. In short, it runs like this:
as §1

pIC50, pKi: −log10 of the molar value. Activity calls are given as the source filed them. The calls are words filed in the database; no cut-off is given here. Where only a bound is given, the exact number is not on record here.

The record followed here is ChEMBL document CHEMBL1770135, “Acylideneoxoindoles: a new class of reversible inhibitors of human transglutaminase 2” (Bioorg Med Chem Lett, 2011).

On to `O=C1Nc2cc(Cl)ccc2/C1=C\C(=O)c1cccnc1`, for which the pIC50 in experiment [1] is 4.70. In experiment [2], the pIC50 is 5.68 and the pKi was 5.28. In experiment [3], this molecule came in with an inhibition of 70%. Further, in experiment [4], the inhibition result is “Active”.
`O=C1Nc2cccc(Cl)c2/C1=C\C(=O)c1ccccc1` gave a pIC50 in experiment [1] of 4.70. In addition, in experiment [2], the pIC50 is 5.55 and the pKi is 5.48.
As to `Nc1cccc(C(=O)/C=C2/C(=O)Nc3cccc(Cl)c32)c1`, the figures for the pIC50 in experiment [1] and in experiment [2] were 5.74 and 5.85, respectively.
For `COC(=O)c1cccc(CN2C(=O)/C(=C/C(=O)c3cccnc3)c3c(Cl)cccc32)c1`, in that order: 5.25 and 5.96.
For `Cc1ccc2c(c1)/C(=C\C(=O)c1cccnc1)C(=O)N2`, in that order: 5.35 and 5.20.
Turning to `O=C1Nc2ccccc2/C1=C1\C(=O)Nc2ccccc21` [ISOINDIGO], in experiment [2], the pIC50 is 5.10 and the pKi was 4.39.
`Nc1ccc(C(=O)/C=C2/C(=O)Nc3cccc(Cl)c32)cc1`: the pIC50 is 5.52 in experiment [1] and 5.96 in experiment [2]. This molecule gave an inhibition in experiment [5] of 65%.
In turn, `O=C1Nc2ccccc2/C1=C1/Nc2ccccc2C1=O` [INDIRUBIN] showed a pIC50 in experiment [2] below 4.00.
For `O=C1Nc2c(Br)cccc2/C1=C\C(=O)c1cccnc1`, the pIC50 in experiment [1] is 5.49; in experiment [2], 5.54.
For `O=C(/C=C1/C(=O)N(c2ccccc2)c2cccc(Cl)c21)c1cccnc1`, in that order: 6.24 and 6.10.
In experiment [1], `CC(=O)/C=C1/C(=O)Nc2ccc(Cl)cc21` showed a pIC50 of 5.43. Further, in experiment [2], the pIC50 was 5.37 and the pKi was 6.05.
In experiment [1], `O=C1Nc2cccc(Cl)c2/C1=C\C(=O)c1cccnc1` gave a pIC50 of 5.77. In experiment [2], this molecule had a pIC50 of 6.05 and a pKi of 5.89.
As to `O=C1Nc2cc(Br)ccc2/C1=C\C(=O)c1cccnc1`, the pIC50 in experiment [1] was 6.44; in experiment [2] it was 5.82. Besides, the inhibition worked out at 65% in experiment [5] and 35% in experiment [3].
`CC(=O)/C=C1/C(=O)Nc2cccc(Cl)c21`: in experiment [2], the pIC50 is 5.82 and the pKi is 6.15.
Consider `O=C1Nc2cccc(Cl)c2/C1=C\C(=O)c1ccc(Cl)cc1`, for which the pIC50 in experiment [1] is 7.05; in experiment [2] it was 6.10. The molecule also showed an inhibition in experiment [5] of 60%.
Consider `COc1cccc(C(=O)/C=C2/C(=O)Nc3cccc(Cl)c32)c1`, for which the pIC50 in experiment [1] is 5.96; in experiment [2], 6.00.
For `CC(C)N1C(=O)/C(=C/C(=O)c2cccnc2)c2c(Cl)cccc21`, in that order: 5.82 and 5.85.
For `Cc1cc(CN2C(=O)C(=O)c3ccccc32)c(C)cc1CN1C(=O)C(=O)c2ccccc21`, the pIC50 in experiment [2] is below 3.60.
Turning to `O=C1Nc2ccccc2/C1=C\C(=O)c1cccnc1`, the pIC50 in experiment [1] is 5.07. Also, in experiment [2], the pIC50 was 4.66 and the pKi was 4.92.
For `CN1C(=O)/C(=C/C(=O)c2cccnc2)c2c(Cl)cccc21`, in that order: 4.96, 5.40 and 5.40.
In experiment [2], `O=C1C(=O)N(CN2C(=O)C(=O)c3ccccc32)c2ccccc21` had a pIC50 of 4.74 and a pKi of 5.00.
In experiment [1], `O=C1Nc2ccc(Br)cc2/C1=C\C(=O)c1cccnc1` showed a pIC50 of 6.25 and a pKi of 6.17. Moreover, in experiment [2], the negative-log IC50 (pIC50) was 5.32 and the pKi was 5.52.
Regarding `O=C(/C=C1/C(=O)N(CCCc2ccccc2)c2cccc(Cl)c21)c1cccnc1`, the pIC50 in experiment [1] was 6.00; in experiment [2], 5.89.
For `CCOC(=O)CN1C(=O)/C(=C/C(=O)c2cccnc2)c2c(Cl)cccc21`, in that order: 5.60 and 5.74.
Turning to `O=C1Nc2ccc(Cl)cc2/C1=C\C(=O)c1cccnc1`, the figures for the pIC50 in experiment [1] and in experiment [2] were 5.92 and 5.22, respectively.
On to `CC(=O)/C=C1/C(=O)Nc2ccccc21`, for which the pIC50 in experiment [1] was 4.72. In experiment [2], this molecule gave a pIC50 of 4.96 and a pKi of 5.00.
Turning to `O=C1Nc2cccc(Cl)c2/C1=C\C(=O)c1cccc(Cl)c1`, the pIC50 is 5.55 in experiment [1] and 6.15 in experiment [2].
For `O=C1Nc2cccc(Cl)c2/C1=C\C(=O)c1cncc(Br)c1`, in that order: 6.01 and 5.85.
As to `O=C1Nc2ccc(Cc3ccc4c(c3)C(=O)C(=O)N4)cc2C1=O`, in experiment [2], the pIC50 was 4.52 and the pKi is 4.82.
In turn, `O=C1Nc2ccccc2C1=O` [ISATIN] had a pIC50 in experiment [2] below 3.60.
Regarding `COc1ccncc1C(=O)/C=C1/C(=O)Nc2cccc(Cl)c21`, the pIC50 is 6.02 in experiment [1] and 5.85 in experiment [2]. Further, in experiment [5], the inhibition worked out at 50%.
Consider `CC(C)CN1C(=O)/C(=C/C(=O)c2cccnc2)c2c(Cl)cccc21`, for which the pIC50 was 5.39 in experiment [1] and 6.00 in experiment [2].
For `O=C1Nc2cccc(Cl)c2/C1=C\C(=O)c1ccncc1`, in that order: 6.00 and 5.92.
For `CC(=O)/C=C1/C(=O)Nc2cc(OC(F)(F)F)ccc21`, in that order: 5.59 and 5.44.
For `O=C1Nc2ccc([N+](=O)[O-])cc2/C1=C\C(=O)c1cccnc1`, in that order: 5.77 and 5.10.
Consider `CN(C)C(=O)CN1C(=O)/C(=C/C(=O)c2cccnc2)c2c(Cl)cccc21`, for which the pIC50 was 5.04 in experiment [1] and 5.26 in experiment [2].
For `O=C(/C=C1/C(=O)N(CCc2ccccc2)c2cccc(Cl)c21)c1cccnc1`, in that order: 5.54 and 5.82.
In experiment [2], `O=C1Nc2ccc(Oc3ccc4c(c3)C(=O)C(=O)N4)cc2C1=O` gave a pIC50 of 4.60 and a pKi of 5.52.
As for `COc1ccccc1C(=O)/C=C1/C(=O)Nc2cccc(Cl)c21`, the pIC50 in experiment [1] was 6.13; in experiment [2] it was 6.05.
`O=C(/C=C1/C(=O)N(Cc2ccccc2)c2cccc(Cl)c21)c1cccnc1`: the results for the pIC50 in experiment [1] and in experiment [2] were 6.44 and 5.82, respectively. Also, the pKi is 6.00 in experiment [1] and 6.39 in experiment [2].
Consider `O=C(/C=C1/C(=O)N(CC2CCCCC2)c2cccc(Cl)c21)c1cccnc1`, for which the pIC50 is 5.17 in experiment [1] and 5.68 in experiment [2].
For `O=C1Nc2cccc(Cl)c2/C1=C\C(=O)c1ccccn1`, in that order: 6.05 and 5.96.
For `CC(=O)/C=C1/C(=O)Nc2c(Cl)cccc21`, in that order: 5.41 and 5.33.
For `CC(=O)/C=C1/C(=O)Nc2cc(F)ccc21`, in experiment [1], the pIC50 is 4.70. Moreover, in experiment [2], the pIC50 was 4.96 and the pKi is 5.27.
In experiment [2], `Cc1cc(C)c(CN2C(=O)C(=O)c3ccccc32)cc1CN1C(=O)C(=O)c2ccccc21` showed a pIC50 of 4.40 and a pKi of 4.96.
Regarding `O=C1Nc2c(Cl)cccc2/C1=C\C(=O)c1cccnc1`, the pIC50 was 5.80 in experiment [1] and 5.14 in experiment [2]. The same molecule returned an inhibition in experiment [5] of 70%.
For the molecule `O=C1Nc2cccc(Br)c2/C1=C\C(=O)c1cccnc1`, in experiment [1], the pIC50 is 6.00 and the pKi was 6.60. In experiment [2], this molecule had a pIC50 of 6.05 and a pKi of 6.40.
As to `COC(=O)c1ccc(CN2C(=O)/C(=C/C(=O)c3cccnc3)c3c(Cl)cccc32)cc1`, the pIC50 in experiment [1] was 6.18; in experiment [2], 5.92.
For `COc1ccc(C(=O)/C=C2/C(=O)Nc3cccc(Cl)c32)cc1`, in that order: 5.89 and 5.96.

In general, pIC50 refers to −log10 of the IC50, conventionally taken in molar units. As a reminder, the pKi is the negative decadic logarithm of the Ki, by convention in mol/L. What is called inhibition is the drop in the measured response relative to a control, in per cent.
